This is an account of results in ChEMBL document CHEMBL1124344, “5-Piperazinylalkyl-2(3H)-oxazolones with neuroleptic activity” (J Med Chem, 1989).

Data set [1] can be described thus: Lethal dose in mice (LD50) following i.p. dosing. In kind it is toxicity, organism-based. To be noted: mouse, in vivo, ip. The method, boiled down:
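Acute toxicity tested in mice by the intraperitoneal route. LD50 is the dose killing 50% of treated mice, computed by Finney probit analysis; values are approximate.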

Data set [2] concerns Mus musculus. Kind of data set: Inhibition of amphetamine-induced hypermobility in mice following p.o. administration. The note with it: po. In kind it is functional. Put shortly: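 Compounds were given orally to male mice (gum arabic suspension, 10 mL/kg, fasted) in groups of five. Amphetamine 4 mg/kg ip followed 30 min later. After another 10 min, motility was recorded for 15 min with a photocell actophotometer. ED50, by probit analysis, is the dose giving 50% reduction against controls.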

Data set [3] deals with Rattus norvegicus. Kind of data set: Antagonistic activity against apomorphine-induced stereotypy in rats, by administering perorally at a dose of 400 mg/kg. The note with it: route oral. It counts as functional. The method, boiled down:
(§1)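 Male rats fasted overnight and given oral doses in arabic gum suspension (10 mL/kg) 1 h, or 1 and 5 h, before challenge. Apomorphine 3 mg/kg iv, with stereotypy observed 20 min later. ED50 is the dose inhibiting stereotypy in 50% of rats, per Janssen's method. Parenthetical entries give the maximal dose and percent activity.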

Data set [4] relates to Mus musculus. Kind of data set: Inhibition of spontaneous motor activity in mice, by administering perorally. It counts as functional. The note with it: po. Put shortly:
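Mice in groups of five were dosed orally with gum arabic suspensions at 10 mL/kg after an overnight fast, with a vehicle control group. Locomotion was counted for 10 min in a photocell activity cage, in at least two groups per dose. ED50, by probit analysis, is the dose giving 50% inhibition against controls.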

Data set [5] has as its system Rattus norvegicus. Kind of data set: Activity to evoke catalepsy in rats, by administering perorally at a dose of 150 mg/kg. In kind it is functional. The note with it: route oral. Put shortly: (§2)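 Rats fasted overnight and given oral doses in arabic gum suspension (10 mL/kg), 1 h before screening or 1 and 5 h before profile testing. Forelegs placed on a horizontal bar 7 cm high, three times at 5-min intervals. Immobility of at least 15 s counts as catalepsy. ED50 is the dose giving catalepsy in 50% of rats, by probit analysis. Parenthetical entries give the maximal dose and percent activity.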

Data set [6] deals with Rattus norvegicus. Kind of data set: Activity to evoke catalepsy in rats, by administering perorally at a dose of 40 mg/kg. It counts as functional. The note with it: route oral. Put shortly: as §2
For data set [7], the system named is Rattus norvegicus. Kind of data set: Antagonistic activity against apomorphine-induced stereotypy in rats, by administering perorally at a dose of 40 mg/kg. It counts as functional. The note with it: route oral. The method, boiled down:
as §1

Data set [8] has as its system Mus musculus. Kind of data set: Inhibition of spontaneous motor activity in mice, by administering perorally at a dose of 40 mg/kg. It counts as functional. The note with it: route oral. The method, boiled down:
(§3)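 Mice fasted overnight, then dosed orally with compound (weighed as base) suspended in arabic gum, 10 mL/kg, with vehicle controls; 1 h pretreatment for screening tests, 1 or 5 h for others. Groups of five; locomotor activity counted 10 min in photocell activity cage, at least two groups per dose. ED50 = dose giving 50% inhibition versus controls, by probit analysis.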

For data set [9], the system named is Rattus norvegicus. Kind of data set: Activity to evoke catalepsy in rats, by administering perorally at a dose of 70 mg/kg. In kind it is functional. To be noted: route oral. The method, boiled down: as §2
The test system of data set [10] is Rattus norvegicus. Kind of data set: Antagonistic activity against apomorphine-induced stereotypy in rats, by administering perorally at a dose of 70 mg/kg. It counts as functional. To be noted: route oral. The method, boiled down: as §1
Data set [11] concerns Mus musculus. Kind of data set: Antagonistic activity against amphetamine-induced Hypermobility in mice, by administering perorally at a dose of 70 mg/kg. In kind it is functional. The note with it: route oral. Put shortly: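 Male mice in groups of five, fasted overnight, given oral drug in arabic gum suspension (10 mL/kg) 1 or 5 h ahead. Amphetamine 4 mg/kg ip given 30 min after drug. Ten minutes later locomotion is recorded for 15 min in a photocell actophotometer. ED50 is 50% reduction versus control hypermotility, by probit analysis. Parenthetical entries give the maximal dose and percent activity.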

The test system of data set [12] is Mus musculus. Kind of data set: Inhibition of spontaneous motor activity in mice, by administering perorally at a dose of 70 mg/kg. In kind it is functional. To be noted: route oral. The method, boiled down: as §3

Structures are written as SMILES.

`Oc1nc(-c2ccc(Cl)cc2)c(CCN2CCN(c3ccccc3)CC2)o1` registered an LD50 in data set [1] above 1000 mg/kg. In addition, the ED50 came out at 4.7 mg/kg in the data set with Mus musculus [2] and 3 mg/kg with Mus musculus [4]. The compound further displayed an inhibition in vivo at 400 mg/kg in the data set on Rattus norvegicus [3] of 0%. This compound returned an inhibition in vivo at 150 mg/kg in the data set with Rattus norvegicus [5] of 0%.

For the compound `Oc1nc(-c2ccc(F)cc2)c(CCN2CCN(c3ccc(Cl)cc3Cl)CC2)o1`, the LD50 in data set [1] was determined as 1000 mg/kg. In the data set on Mus musculus [2], this compound displayed an ED50 of 23.9 mg/kg. In addition, the inhibition in vivo at 40 mg/kg in the data set on Rattus norvegicus [6] worked out at 0%; with Rattus norvegicus [7] it was 0%; with Mus musculus [8], 45%.

Consider `CSc1ccc(-c2nc(O)oc2CCN2CCN(c3ccccc3)CC2)cc1`, for which the inhibition in vivo at 70 mg/kg in the data set on Rattus norvegicus [9] was 0%; in the data set on Rattus norvegicus [10] it was 0%; with Mus musculus [11], 0%; in the data set on Mus musculus [12] it was 47%. Moreover, in data set [1], the LD50 amounted to 250 mg/kg.

The term LD50 denotes the dose expected to kill half of the subjects tested. What is called ED50 is the midpoint of the dose-response relation. High values mean weaker potency, low ones greater potency. In general, inhibition in vivo refers to the share of the control response that was lost under treatment. A lower inhibition in vivo goes with a response near the control.
